Reference: ChEMBL document CHEMBL1152825, “Pseudomonas aeruginosa may accumulate drug resistance mechanisms without losing its ability to cause bloodstream infections” (2007)
In brackets after ≈: the same amount, converted by molar mass.

How the values were obtained:
Assay type in all cases: functional
Pseudomonas aeruginosa [1] = assay: Antibacterial activity against Pseudomonas aeruginosa clinical isolate by macrodilution technique
Pseudomonas aeruginosa [2] = assay: Antibacterial activity against Pseudomonas aeruginosa clinical isolates assessed as susceptible rate by macrodilution technique
Pseudomonas aeruginosa [3] = assay: Antibacterial activity against beta-lactams resistant Pseudomonas aeruginosa isolate expressing AmpC, MexXY-OprM pump by macrodilution technique
Outline: (§1)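 MICs by agar macrodilution on Mueller-Hinton agar with calibrated divalent cations. Isolates were graded susceptible, intermediate or resistant by CLSI breakpoints. Resistance was defined as a ≥fourfold MIC rise over reference strain PAO1. Resistance mechanisms were assigned by RT-PCR (PAO1-derived overexpressing mutants as controls) and gene complementation.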

Pseudomonas aeruginosa [4] = assay: Antibacterial activity against beta-lactams resistant Pseudomonas aeruginosa isolate expressing MexAB-OprM pump by macrodilution technique; outline: as §1
Pseudomonas aeruginosa [5] = assay: Antibacterial activity against beta-lactams resistant OprD-deficient Pseudomonas aeruginosa isolate by macrodilution technique; outline: as §1
Pseudomonas aeruginosa [6] = assay: Antibacterial activity against beta-lactams resistant Pseudomonas aeruginosa isolate expressing AmpC by macrodilution technique; outline: as §1
Pseudomonas aeruginosa [7] = assay: Antibacterial activity against beta-lactams resistant Pseudomonas aeruginosa isolate expressing PSE-1, MexXY-OprM pump by macrodilution technique; outline: as §1
Pseudomonas aeruginosa [8] = assay: Antibacterial activity against wild type Pseudomonas aeruginosa PAO1 by macrodilution technique
Outline: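 Wild-type reference strain PAO1. MIC by agar macrodilution on Mueller-Hinton agar with calibrated divalent cations. It served as the baseline for defining a ≥fourfold MIC increase in clinical isolates, and as the expression reference in RT-PCR.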

Pseudomonas aeruginosa [9] = assay: Antibacterial activity against Pseudomonas aeruginosa clinical isolates assessed as resistant rate by macrodilution technique
Pseudomonas aeruginosa [10] = assay: Antibacterial activity against beta-lactams resistant Pseudomonas aeruginosa isolate expressing MexXY-OprM pump by macrodilution technique; outline: as §1
Pseudomonas aeruginosa [11] = assay: Antibacterial activity against aminoglycoside-resistant Pseudomonas aeruginosa isolate expressing MexXY-OprM pump, AAC(6')-1, ANT(2'')-1 by macrodilution technique
Outline: as §1, with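 “Bloodstream P. aeruginosa isolates from patients in six French teaching hospitals (1999–2004). MICs” for “MICs”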

Pseudomonas aeruginosa [12] = assay: Antibacterial activity against aminoglycoside-resistant Pseudomonas aeruginosa isolate expressing MexXY-OprM pump, ANT(2'')-1 by macrodilution technique
Outline: as §1, with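 “Bloodstream P. aeruginosa isolates from patients in six French teaching hospitals (1999–2004). MICs” for “MICs”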

Pseudomonas aeruginosa [13] = assay: Antibacterial activity against aminoglycoside-resistant Pseudomonas aeruginosa isolate expressing AAC(6')-1, ANT(2'')-1 by macrodilution technique
Outline: as §1, with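 “Bloodstream P. aeruginosa isolates from patients in six French teaching hospitals (1999–2004). MICs” for “MICs”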

Pseudomonas aeruginosa [14] = assay: Antibacterial activity against aminoglycoside-resistant Pseudomonas aeruginosa isolate expressing MexXY-OprM pump by macrodilution technique
Outline: as §1, with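 “Bloodstream P. aeruginosa isolates from patients in six French teaching hospitals (1999–2004). MICs” for “MICs”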

Pseudomonas aeruginosa [15] = assay: Antibacterial activity against aminoglycoside-resistant Pseudomonas aeruginosa isolate expressing MexXY-OprM pump, AAC(6')-1, AAC(3')-1 by macrodilution technique
Outline: as §1, with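 “Bloodstream P. aeruginosa isolates from patients in six French teaching hospitals (1999–2004). MICs” for “MICs”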

Pseudomonas aeruginosa [16] = assay: Antibacterial activity against aminoglycoside-resistant Pseudomonas aeruginosa isolate expressing ANT(2'')-1 by macrodilution technique
Outline: as §1, with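 “Bloodstream P. aeruginosa isolates from patients in six French teaching hospitals (1999–2004). MICs” for “MICs”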

Pseudomonas aeruginosa [17] = assay: Antibacterial activity against aminoglycoside-resistant Pseudomonas aeruginosa isolate expressing AAC(6')-1 by macrodilution technique
Outline: as §1, with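 “Bloodstream P. aeruginosa isolates from patients in six French teaching hospitals (1999–2004). MICs” for “MICs”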

Pseudomonas aeruginosa [18] = assay: Antibacterial activity against aminoglycoside-resistant Pseudomonas aeruginosa isolate expressing MexXY-OprM pump, AAC(3')-1 by macrodilution technique
Outline: as §1, with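 “Bloodstream P. aeruginosa isolates from patients in six French teaching hospitals (1999–2004). MICs” for “MICs”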

Pseudomonas aeruginosa [19] = assay: Antibacterial activity against wild type Pseudomonas aeruginosa isolate by macrodilution technique; outline: as §1
Pseudomonas aeruginosa [20] = assay: Antibacterial activity against aminoglycoside-resistant Pseudomonas aeruginosa isolate expressing MexXY-OprM pump, AAC(6')-1 by macrodilution technique
Outline: as §1, with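 “Bloodstream P. aeruginosa isolates from patients in six French teaching hospitals (1999–2004). MICs” for “MICs”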

Pseudomonas aeruginosa [21] = assay: Antibacterial activity against MexXY-OprM pump-independent aminoglycoside-resistant Pseudomonas aeruginosa isolate by macrodilution technique
Outline: as §1, with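 “Bloodstream P. aeruginosa isolates from patients in six French teaching hospitals (1999–2004). MICs” for “MICs”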

Pseudomonas aeruginosa [22] = assay: Antibacterial activity against beta-lactams resistant Pseudomonas aeruginosa isolate expressing AmpC, MexAB-OprM pump, MexXY-OprM pump by macrodilution technique; outline: as §1
Pseudomonas aeruginosa [23] = assay: Antibacterial activity against beta-lactams resistant Pseudomonas aeruginosa isolate expressing AmpC, PSE-1, MexXY-OprM pump by macrodilution technique; outline: as §1
Pseudomonas aeruginosa [24] = assay: Antibacterial activity against beta-lactams resistant Pseudomonas aeruginosa isolate expressing OXA2 by macrodilution technique; outline: as §1
Pseudomonas aeruginosa [25] = assay: Antibacterial activity against beta-lactams resistant Pseudomonas aeruginosa isolate expressing AmpC, MexAB-OprM pump by macrodilution technique
Outline: as §1, with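 “Bloodstream P. aeruginosa isolates from patients in six French teaching hospitals (1999–2004). MICs” for “MICs”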

Pseudomonas aeruginosa [26] = assay: Antibacterial activity against beta-lactams resistant Pseudomonas aeruginosa isolate expressing PSE-1 by macrodilution technique; outline: as §1
Pseudomonas aeruginosa [27] = assay: Antibacterial activity against beta-lactams resistant Pseudomonas aeruginosa isolate expressing MexAB-OprM pump, MexXY-OprM pump by macrodilution technique; outline: as §1
Pseudomonas aeruginosa [28] = assay: Antibacterial activity against beta-lactams resistant Pseudomonas aeruginosa isolate expressing AmpC, MexXY-OprM pump, TEM-2 by macrodilution technique; outline: as §1
Pseudomonas aeruginosa [29] = assay: Antibacterial activity against beta-lactams resistant Pseudomonas aeruginosa isolate expressing MexXY-OprM pump, TEM-2 by macrodilution technique; outline: as §1

Row | Molecule | MIC50 (Pseudomonas aeruginosa [1]) | MIC90 (Pseudomonas aeruginosa [1]) | Activity (Pseudomonas aeruginosa [2]) | MIC (Pseudomonas aeruginosa [3]) | MIC (Pseudomonas aeruginosa [4]) | MIC (Pseudomonas aeruginosa [5]) | MIC (Pseudomonas aeruginosa [6]) | MIC (Pseudomonas aeruginosa [8]) | Activity (Pseudomonas aeruginosa [9]) | MIC (Pseudomonas aeruginosa [11]) | MIC (Pseudomonas aeruginosa [12]) | MIC (Pseudomonas aeruginosa [13]) | MIC (Pseudomonas aeruginosa [14]) | MIC (Pseudomonas aeruginosa [15]) | MIC (Pseudomonas aeruginosa [16]) | MIC (Pseudomonas aeruginosa [17]) | MIC (Pseudomonas aeruginosa [18]) | MIC (Pseudomonas aeruginosa [19]) | MIC (Pseudomonas aeruginosa [20]) | MIC (Pseudomonas aeruginosa [21]) | also measured
1 | C[C@@H](O)[C@H]1C(=O)N2C(C(=O)O)=C(SCCNC=N)C[C@H]12 [IMIPENEM ANHYDROUS] | 2 µg/mL (≈ 6.68 µM) | 16 µg/mL (≈ 53.4 µM) | 82.5% | 16 µg/mL (≈ 53.4 µM) | 4 µg/mL (≈ 13.4 µM) | 8 µg/mL (≈ 26.7 µM) | 8 µg/mL (≈ 26.7 µM) | 1 µg/mL (≈ 3.34 µM) | 10.8% |  |  |  |  |  |  |  |  |  |  |  | MIC (Pseudomonas aeruginosa [7]): 64 µg/mL (≈ 214 µM); MIC (Pseudomonas aeruginosa [10]): 8 µg/mL (≈ 26.7 µM)
2 | CCN[C@@H]1C[C@H](N)[C@@H](O[C@H]2OC(CN)=CC[C@H]2N)[C@H](O)[C@H]1O[C@H]1OC[C@](C)(O)[C@H](NC)[C@H]1O [NETILMICIN] | 8 µg/mL (≈ 16.8 µM) | 32 µg/mL (≈ 67.3 µM) | 56.7% |  |  |  |  | 4 µg/mL (≈ 8.41 µM) | 15% | > 128 µg/mL | 16 µg/mL (≈ 33.6 µM) | > 128 µg/mL | 16 µg/mL (≈ 33.6 µM) | > 128 µg/mL | 8 µg/mL (≈ 16.8 µM) | > 128 µg/mL | 16 µg/mL (≈ 33.6 µM) | 4 µg/mL (≈ 8.41 µM) | > 128 µg/mL | 16 µg/mL (≈ 33.6 µM) | 
3 | CC1(C)S[C@@H]2[C@H](NC(=O)[C@H](C(=O)O)c3ccsc3)C(=O)N2[C@H]1C(=O)O [TICARCILLIN] | 32 µg/mL (≈ 83.2 µM) | 256 µg/mL (≈ 666 µM) | 77.5% | 128 µg/mL (≈ 333 µM) | 128 µg/mL (≈ 333 µM) | 16 µg/mL (≈ 41.6 µM) | 64 µg/mL (≈ 166 µM) | 16 µg/mL (≈ 41.6 µM) | 10.8% |  |  |  |  |  |  |  |  | 16 µg/mL (≈ 41.6 µM) |  |  | MIC (Pseudomonas aeruginosa [22]): 128 µg/mL (≈ 333 µM); MIC (Pseudomonas aeruginosa [23]): > 256 µg/mL; MIC (Pseudomonas aeruginosa [24]): 128 µg/mL (≈ 333 µM); MIC (Pseudomonas aeruginosa [25]): 128 µg/mL (≈ 333 µM); MIC (Pseudomonas aeruginosa [26]): > 256 µg/mL; MIC (Pseudomonas aeruginosa [7]): > 256 µg/mL; MIC (Pseudomonas aeruginosa [27]): 128 µg/mL (≈ 333 µM); MIC (Pseudomonas aeruginosa [10]): 16 µg/mL (≈ 41.6 µM); MIC (Pseudomonas aeruginosa [28]): > 256 µg/mL; MIC (Pseudomonas aeruginosa [29]): > 256 µg/mL
4 | NC[C@H]1O[C@H](O[C@H]2[C@H](O)[C@@H](O[C@H]3O[C@H](CO)[C@@H](O)[C@H](N)[C@H]3O)[C@H](N)C[C@@H]2N)[C@H](N)C[C@@H]1O [TOBRAMYCIN] | 1 µg/mL (≈ 2.14 µM) | > 64 µg/mL | 77.5% |  |  |  |  | 0.5 µg/mL (≈ 1.07 µM) | 21.7% | 64 µg/mL (≈ 137 µM) | > 64 µg/mL | 64 µg/mL (≈ 137 µM) | 2 µg/mL (≈ 4.28 µM) | > 64 µg/mL | 16 µg/mL (≈ 34.2 µM) | 32 µg/mL (≈ 68.4 µM) | 2 µg/mL (≈ 4.28 µM) | 1 µg/mL (≈ 2.14 µM) | > 64 µg/mL | 2 µg/mL (≈ 4.28 µM) | 
5 | GENTAMICIN | 4 µg/mL | 128 µg/mL | 53.3% |  |  |  |  | 2 µg/mL | 25% | 128 µg/mL | 128 µg/mL | 128 µg/mL | 8 µg/mL | 128 µg/mL | > 128 µg/mL | 128 µg/mL | 128 µg/mL | 4 µg/mL | 128 µg/mL | 8 µg/mL | 
